Measurements gathered from unrelated publications.
Each line is one published result; the experiments were not run side by side.
Effect on: thermal stability
Technique: DSF
SIRT2: NAD-dependent protein deacetylase sirtuin-2 (SIRT2, Homo sapiens, UniProt Q8IXJ6)
DCLK1: Serine/threonine-protein kinase DCLK1 (DCLK1, Homo sapiens, UniProt O15075)
GAK: Cyclin-G-associated kinase (GAK, Homo sapiens, UniProt O14976)
lecA: PA-I galactophilic lectin (lecA, Pseudomonas aeruginosa, UniProt Q05097)

| SMILES | target | conditions | ΔTm |
| --- | --- | --- | --- |
| Cc1cc(C)nc(SCC(=O)Nc2ncc(Cc3cccc(OCc4cn(Cc5ccccc5C)nn4)c3)s2)n1 | SIRT2 | 25 µM | 4.26 °C |
| Cn1c2c(Cl)c(Cl)ccc2c2cn[nH]c(=O)c21 | DCLK1 | 10 µM | -0.2 °C |
| Fc1cc(Nc2ccnc3ccc(C(F)(F)F)cc23)cc(F)c1F | GAK | 10 µM | 3.7 °C |
| CC(C)(C)c1ccc(O)c(O)c1 | lecA | 4 mM | -15.4 °C |
| Cc1cc(C)nc(SCC(=O)Nc2ncc(Cc3cccc(OCc4cn(Cc5ccc(OCCN6CCOCC6)cc5)nn4)c3)s2)n1 | SIRT2 | 25 µM | 6.63 °C |
| N#Cc1cccc(O)c1O | lecA | 4 mM | 1.8 °C |
| CCCCCCCC(=O)Nc1ncc(Cc2cccc(OCc3cn(CCOC)nn3)c2)s1 | SIRT2 | 25 µM | 4.28 °C |
| CCC1(CC)NC(=O)c2c(c3ccc(Cl)c(Cl)c3n2C)C1C#N (centres unmarked) | DCLK1 | 10 µM | 0 °C |
| COc1ccccc1Nc1ccnc2ccc(C(F)(F)F)cc12 | GAK | 10 µM | 3 °C |
| CCN1CCC2(CC1)NC(=O)c1c(c3ccc(Cl)c(Cl)c3n1C)C2C#N (racemic) | DCLK1 | 10 µM | 0.1 °C |
| FC(F)(F)c1ccc2nccc(Nc3ccc(Cl)cc3)c2c1 | GAK | 10 µM | 4.3 °C |
